Structures are written as SMILES.

The test system of one data set is DU-145. Briefly: Cytotoxicity against human DU145 cells after 48 hrs by […]. In kind it is functional, cell-based. Conditions: for IC50: DU-145, 48 h. The gist of the method:
(§1)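 Cells from ATCC, grown in RPMI 1640 with 10% heat-inactivated FBS and 1% penicillin/streptomycin. Seeded at 5000 cells/well and incubated overnight, then exposed to graded compound concentrations or DMSO vehicle for 48 h. Viability was read by MTS reagent absorbance at 490 nm and normalized to vehicle. Each experiment was run in triplicate or quadruplicate; values are means ± SD.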

In the next data set the test system is A2058. In words: Cytotoxicity against human A2058 cells after 48 hrs by […]. Format: functional, cell-based. Conditions: for IC50: A2058, 48 h. The gist of the method: as §1
A further data set deals with NHDF. Briefly: Cytotoxicity against human NHDF cells after 48 hrs by […]. Format: cell-based. As to conditions: for IC50: Homo sapiens, NHDF; for inhibition (INH): human, nhdf. The gist of the method: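 Normal human dermal fibroblasts were grown in DMEM with 10% FBS. Seeded at 5000 cells/well and incubated overnight, then exposed to compounds or DMSO vehicle for 48 h. Viability was read by MTS absorbance at 490 nm and normalized to vehicle. Each experiment was run in triplicate or quadruplicate.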

Turning to `C=C(C)C(O)Cc1c(O)c(C(C)=O)c(O)c(C(CC(C)C)c2c(O)c(CC=C(C)C)c(OC)c(C(C)=O)c2O)c1O` (stereo not given) [ACROVESTENOL], in the data set on DU-145, the inhibition entry is “Dose-dependent effect” and half-maximal inhibition (IC50) was put at 2700 nM. Besides, in the data set on A2058, the inhibition entry was “Dose-dependent effect” and half-maximal inhibition (IC50) was put at 2.8 µM. Also, in the data set on NHDF, the IC50 is over 5 µM and the “inhibition (INH)” value was “Dose-dependent effect”.

Take `CNC(=O)c1cc(Oc2ccc(NC(=O)Nc3ccc(Cl)c(C(F)(F)F)c3)cc2)ccn1` [SORAFENIB]: the results for the IC50 with DU-145 and in the data set with A2058 were 5100 nM and 3.8 µM, respectively.

`COc1c(CC=C(C)C)c(O)c(C(CC(C)C)c2c(O)c(C(C)=O)c(O)c3c2OC(C(C)(C)O)C3)c(O)c1C(C)=O` (stereo not given) [ACROFOLIONE A]: in the data set with DU-145, the inhibition entry was “Dose-dependent effect” and the 50% inhibitory concentration (IC50) was over 5000 nM. In the data set with A2058, the inhibition result was “Dose-dependent effect” and half-maximal inhibition (IC50) required 4.2 µM. Moreover, in the data set with NHDF, the IC50 was over 5 µM and the “inhibition (INH)” value is recorded as “Dose-dependent effect”.

On to `COc1c(CC=C(C)C)c(O)c([C@H](CC(C)C)c2c(O)c(CC=C(C)C)c(O)c(C(C)=O)c2O)c(O)c1C(C)=O` [ACROVESTONE], for which, in the data set on DU-145, the inhibition entry was “Dose-dependent effect” and the IC50 was 930 nM. In addition, in the data set with A2058, the inhibition result is “Dose-dependent effect” and the concentration for half-maximal inhibition (IC50) worked out at 0.38 µM. In the data set with NHDF, the IC50 was over 5 µM and the “inhibition (INH)” value was “Dose-dependent effect”.

For the origin of these results see ChEMBL document CHEMBL2086260, “Cytotoxic prenylated acetophenone dimers from Acronychia pedunculata” (J Nat Prod, 2012).
